K data for 31 compounds are collected here from ChEMBL document CHEMBL1122808, “Substituent effects on reactivity and spectral parameters of cephalosporins” (J Med Chem, 1984).

Several values for one entry are separate records, joined by “and”; a condition that tells them apart may be missing. Equal values may be shown once.

A short description of one data set: Hydrolysis rate constant at pH 10. Type of data set: ADME. To be noted: buffer.
`CSCC1=C(C(=O)O)N2C(=O)C(NC(=O)Cc3cccs3)C2SC1` (configuration not stated) had a k of 0.079 h⁻¹.

In the case of `O=C(COc1ccccc1)NC1C(=O)N2C(C(=O)O)=C(CO)CSC12` (configuration not stated), the k is 0.084 h⁻¹. For `CC1=C(C(=O)O)N2C(=O)C(NC(=O)Cc3cccs3)C2SC1` (configuration not stated), the k came out at 0.038 h⁻¹. Regarding `CC1=C(C(=O)O)N2C(=O)C(N)C2SC1` (configuration not stated), the k stood at 0.0097 h⁻¹. `CC(=O)OCC1=C(C(=O)O)N2C(=O)C(NC(=O)COc3ccccc3)C2SC1` (configuration not stated) registered a k of 0.378 h⁻¹. Turning to `CC(=O)OCC1=C(C(=O)O)N2C(=O)C(NC(=O)Cc3cccs3)C2SC1` (configuration not stated), the k is 0.349 h⁻¹ and 0.3 h⁻¹. Compound `CC1=C(C(=O)O)N2C(=O)C(NC(=O)C(N)C3=CCC=CC3)C2SC1` (configuration not stated) had a k of 0.067 h⁻¹. Take `CC1=C(C(=O)O)N2C(=O)C(NC(=O)COc3ccccc3)C2SC1` (configuration not stated): the k was 0.049 h⁻¹.

`O=C(COc1ccccc1)NC1C(=O)N2C(C(=O)[O-])=C(C[n+]3ccccc3)CSC12` (configuration not stated) had a k of 0.857 h⁻¹.

Consider `O=C(Cc1cccs1)NC1C(=O)N2C(C(=O)[O-])=C(C[n+]3ccccc3)CSC12` (configuration not stated), for which the k was 0.675 h⁻¹ and 1.08 h⁻¹. On the same count and under the same terms, next, `CC(=O)OCC1=C(C(=O)O)N2C(=O)C(NC(=O)Cc3ccccc3)C2SC1` (configuration not stated): 0.36 h⁻¹.

Compound `CC1=C(C(=O)O)N2C(=O)C(NC(=O)Cc3ccccc3)C2SC1` (configuration not stated) registered a k of 0.033 h⁻¹. The compound `Cc1nnc(SCC2=C(C(=O)O)N3C(=O)[C@@H](NC(=O)Cn4cnnn4)[C@H]3SC2)s1` [CEFAZOLIN] displayed a k of 0.217 h⁻¹. In turn, `CC1=C(C(=O)O)N2C(=O)[C@@H](NC(=O)[C@H](N)c3ccccc3)[C@H]2SC1` [CEPHALEXIN ANHYDROUS] returned a k of 0.145 h⁻¹.

Another data set is described as follows: Hydrolysis rate constant at pH 9.6. The format is ADME. As to conditions: buffer. Put shortly:
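Alkaline hydrolysis was followed by UV spectrophotometry on aqueous cephalosporin solutions at 6 × 10^-4 M and 35.0 ± 0.1 °C, with pH held at 9.60 ± 0.02 by borate buffer.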
Turning to `CCN(CC)C(=S)SCC1=C(C(=O)O)N2C(=O)C(NC(=O)Cc3cccs3)C2SC1` (configuration not stated), the k was 0.067 h⁻¹. In turn, `Cc1nc(CC(=O)NC2C(=O)N3C(C(=O)O)=C(CSc4nnc(C)o4)CSC23)no1` (configuration not stated) displayed a k of 0.105 h⁻¹. With `O=C(Cc1cccs1)NC1C(=O)N2C(C(=O)O)=C(CSc3c[nH]nn3)CSC12` (configuration not stated), the k was determined as 0.028 h⁻¹. `O=C(Cc1cccs1)NC1C(=O)N2C(C(=O)O)=C(CSC3=CCC=CC3)CSC12` (configuration not stated) displayed a k of 0.019 h⁻¹. With `O=C(Cc1cccs1)NC1C(=O)N2C(C(=O)O)=C(CSc3nc4ccccc4s3)CSC12` (configuration not stated), the k is 0.095 h⁻¹.

Turning to `Cc1nc(CC(=O)NC2C(=O)N3C(C(=O)O)=C(CSc4c[nH]nn4)CSC23)no1` (configuration not stated), the k came out at 0.026 h⁻¹.

Compound `Cn1nnnc1SCC1=C(C(=O)O)N2C(=O)C(NC(=O)C(Br)c3cccs3)C2SC1` (configuration not stated) displayed a k of 0.21 h⁻¹.

For the compound `Cc1nc(CC(=O)NC2C(=O)N3C(C(=O)O)=C(CSc4nnc(C)s4)CSC23)no1` (configuration not stated), the k is 0.104 h⁻¹. In turn, `CC1=C(C(=O)O)N2C(=O)C(NC(=O)Cc3noc(C)n3)C2SC1` (configuration not stated) gave a k of 0.021 h⁻¹. For `CC(=O)OCC1=C(C(=O)O)N2C(=O)C(NC(=O)NCc3cccs3)C2SC1` (configuration not stated), the k is > 3 h⁻¹. The same measure, in the same setting: in the case of `CC(=O)OCC1=C(C(=O)O)N2C(=O)C(NC(=O)CSc3ccncc3)C2SC1` (configuration not stated) it was 0.157 h⁻¹; in that of `CC(=O)OCC1=C(C(=O)O)N2C(=O)C(NC(=O)Cc3cccs3)C2SC1` (configuration not stated), 0.147 h⁻¹; in that of `CC(C(=O)NC1C(=O)N2C(C(=O)O)=C(CSc3nnnn3C)CSC12)c1cccs1` (configuration not stated), 0.112 h⁻¹. The compound `Cn1nnnc1SCC1=C(C(=O)O)N2C(=O)C(NC(=O)Cc3cccs3)C2SC1` (configuration not stated) came in with a k of 0.126 h⁻¹. In turn, `CC1=C(C(=O)O)N2C(=O)C(NC(=O)C(N)C3=CCC=CC3)C2SC1` (configuration not stated) displayed a k of 0.056 h⁻¹. Turning to `Cc1nnc(SCC2=C(C(=O)O)N3C(=O)C(NC(=O)Cc4cccs4)C3SC2)s1` (configuration not stated), the k is 0.12 h⁻¹. For `O=C(Cc1cccs1)NC1C(=O)N2C(C(=O)[O-])=C(C[n+]3ccccc3)CSC12` (configuration not stated), the k is 0.53 h⁻¹. Compound `CC(=O)OCC1=C(C(=O)O)N2C(=O)[C@@H](N)[C@H]2SC1` displayed a k of 0.037 h⁻¹. Consider `Cn1nnnc1SCC1=C(C(=O)O)N2C(=O)C(NC(=O)C(C(=O)[O-])c3cccs3)C2SC1.[Na+]` (configuration not stated), for which the k is 0.122 h⁻¹. Consider `CC1=C(C(=O)O)N2C(=O)C(NC(=O)Cc3ccccc3)C2SC1` (configuration not stated), for which the k worked out at 0.017 h⁻¹. Still for that read-out and setting: in the case of `NC(=O)c1ccc[n+](CC2=C(C(=O)[O-])N3C(=O)C(NC(=O)Cc4cccs4)C3SC2)c1` (configuration not stated) it was 0.57 h⁻¹; in that of `Cc1nnc(SCC2=C(C(=O)O)N3C(=O)[C@@H](NC(=O)Cn4cnnn4)[C@H]3SC2)s1` [CEFAZOLIN], 0.107 h⁻¹; in that of `CC1=C(C(=O)O)N2C(=O)[C@@H](NC(=O)[C@H](N)c3ccccc3)[C@H]2SC1` [CEPHALEXIN ANHYDROUS], 0.058 h⁻¹.
